Data set [1] in a line: Unbound Cmax in C57BL/6 mouse at 100 mg/kg. Conditions: in vivo. Format: ADME, organism-based. The essentials:
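C57BL/6-Foxp3-GFP reporter mice were dosed at 30 and 100 mg/kg/day for up to 7 days, with exposure determined at 100 mg/kg. The unbound Cmax and trough values were derived from total plasma levels. Treg readout was bioluminescence imaging 10 min after 3 mg luciferin ip, reported as radiance in photons/s/cm²/steradian.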

The nature of data set [2]: Volume of distribution in Wistar Han rat. Type of data set: ADME. The following applies: in vivo.
Data set [3] in a line: Inhibition of rat PI3Kdelta.
Data set [4] has as its target T1, Cytochrome P450 1A2 (Homo sapiens, UniProt P05177).
T1 sequence (P05177 whole entry): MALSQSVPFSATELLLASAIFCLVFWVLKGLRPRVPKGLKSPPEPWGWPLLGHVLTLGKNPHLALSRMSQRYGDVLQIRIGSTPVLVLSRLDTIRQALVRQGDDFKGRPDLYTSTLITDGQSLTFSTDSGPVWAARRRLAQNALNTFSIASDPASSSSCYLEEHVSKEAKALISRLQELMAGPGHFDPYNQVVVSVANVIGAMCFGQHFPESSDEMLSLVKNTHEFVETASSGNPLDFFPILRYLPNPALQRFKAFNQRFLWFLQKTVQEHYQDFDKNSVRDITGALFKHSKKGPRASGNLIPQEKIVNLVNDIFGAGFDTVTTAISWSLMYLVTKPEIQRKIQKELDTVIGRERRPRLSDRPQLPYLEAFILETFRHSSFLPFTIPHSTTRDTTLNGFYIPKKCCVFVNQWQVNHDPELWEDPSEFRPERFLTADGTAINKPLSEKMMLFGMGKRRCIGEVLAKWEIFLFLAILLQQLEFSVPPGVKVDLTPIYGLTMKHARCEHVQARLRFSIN
In words: Inhibition of CYP1A2 (unknown origin). Type of data set: ADME.

Data set [5] is described as follows: Protein binding in human plasma. Type of data set: ADME, cell-free. Conditions: read-out: PPB (converted).
The target of data set [6] is T2, Phosphatidylinositol 4,5-bisphosphate 3-kinase catalytic subunit delta isoform (Mus musculus) (UniProt O35904).
T2 sequence (whole entry): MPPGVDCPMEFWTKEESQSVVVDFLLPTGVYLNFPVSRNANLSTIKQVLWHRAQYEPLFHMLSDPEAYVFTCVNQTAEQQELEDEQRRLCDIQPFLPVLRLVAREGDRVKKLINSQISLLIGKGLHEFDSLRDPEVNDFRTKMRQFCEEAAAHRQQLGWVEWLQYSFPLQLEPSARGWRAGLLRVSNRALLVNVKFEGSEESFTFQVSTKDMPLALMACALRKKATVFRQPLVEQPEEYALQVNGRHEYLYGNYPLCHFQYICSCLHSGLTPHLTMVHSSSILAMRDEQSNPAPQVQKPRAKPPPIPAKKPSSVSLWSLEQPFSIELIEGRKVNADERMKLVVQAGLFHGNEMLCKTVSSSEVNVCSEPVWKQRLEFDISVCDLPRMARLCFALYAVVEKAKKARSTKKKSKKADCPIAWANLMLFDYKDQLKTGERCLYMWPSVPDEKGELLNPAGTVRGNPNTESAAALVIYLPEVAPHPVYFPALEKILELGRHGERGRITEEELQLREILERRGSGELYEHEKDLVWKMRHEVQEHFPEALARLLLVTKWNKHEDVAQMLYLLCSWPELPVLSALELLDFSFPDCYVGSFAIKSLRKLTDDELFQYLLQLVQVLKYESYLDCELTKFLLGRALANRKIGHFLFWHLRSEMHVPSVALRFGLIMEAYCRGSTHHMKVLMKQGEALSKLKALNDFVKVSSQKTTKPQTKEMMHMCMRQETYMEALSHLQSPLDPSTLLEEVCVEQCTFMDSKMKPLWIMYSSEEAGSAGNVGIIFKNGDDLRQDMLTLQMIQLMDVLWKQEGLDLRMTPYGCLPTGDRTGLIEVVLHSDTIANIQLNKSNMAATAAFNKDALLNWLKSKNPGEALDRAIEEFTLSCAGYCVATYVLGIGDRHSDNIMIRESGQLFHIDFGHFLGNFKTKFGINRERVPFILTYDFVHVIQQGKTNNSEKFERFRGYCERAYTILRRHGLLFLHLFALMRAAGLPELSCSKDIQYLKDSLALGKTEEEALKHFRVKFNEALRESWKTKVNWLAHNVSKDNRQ
In words: Inhibition of PI3Kdelta in Foxp3-GFP C57BL/6 mouse assessed as reduction in Treg population at 30 to 100 mg/kg administered upto 7 days. Format: organism-based. Conditions: dose 30-100 mg/kg, time day <=7. Also on record: scale not given: the % may be the effect or the level left. In short, it runs like this:
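C57BL/6 Foxp3-GFP reporter mice were dosed at 30 and 100 mg/kg/day for up to 7 days. Treg population was monitored by bioluminescence imaging 10 min after ip injection of 3 mg luciferin. Radiance was quantified as photons/s/cm²/steradian. Diphtheria toxin served as a positive control.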

The target of data set [7] is Cytochrome P450 2C9 (Homo sapiens, UniProt P11712). The data set can be described thus: Inhibition of CYP2C9 (unknown origin). Type of data set: ADME.
Cytochrome P450 2C9, sequence (P11712 whole entry): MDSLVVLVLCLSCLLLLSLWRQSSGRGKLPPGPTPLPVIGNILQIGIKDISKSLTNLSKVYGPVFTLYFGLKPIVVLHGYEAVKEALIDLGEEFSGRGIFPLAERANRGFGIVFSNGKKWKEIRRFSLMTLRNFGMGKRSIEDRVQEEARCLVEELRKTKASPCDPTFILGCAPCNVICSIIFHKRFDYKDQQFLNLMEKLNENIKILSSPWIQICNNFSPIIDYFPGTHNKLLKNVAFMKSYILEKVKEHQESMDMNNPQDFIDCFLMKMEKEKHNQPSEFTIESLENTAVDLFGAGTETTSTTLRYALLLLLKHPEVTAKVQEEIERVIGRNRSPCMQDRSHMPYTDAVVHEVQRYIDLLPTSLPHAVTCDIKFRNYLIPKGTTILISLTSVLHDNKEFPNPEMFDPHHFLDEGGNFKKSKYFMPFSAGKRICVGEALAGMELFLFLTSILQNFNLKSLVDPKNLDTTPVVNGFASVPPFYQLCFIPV
Data set [8] deals with Rattus norvegicus. In words: Immunomodulatory activity in ovalbumin induced Brown Norway rat allergic rhinitis model assessed as reduction in BAL count at 30 mg/kg, po administered for 2 days and treated with ovalbumin after 1 hr post second dose. Type of data set: functional, organism-based. Conditions: time 2.0 day. In short, it runs like this:
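Brown Norway rats were presensitized with ovalbumin, 0.020 mg ip daily for 14 days. They then received compound orally for 2 days (0.3–30 mg/kg range studied). Ovalbumin challenge came 1 h after the second dose. Eosinophil cell count in bronchoalveolar lavage was assessed 48 h later.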

Data set [9] can be described thus: Apparent permeability in pig LLC-PK1 cells. Type of data set: ADME, cell-based, Sus scrofa.
A short description of data set [10]: Half-life in Beagle dog. Type of data set: ADME, Canis lupus familiaris. The following applies: in vivo.
Data set [11] is described as follows: Unbound trough plasma concentration Brown Norway rat at 30 mg/kg, po. Format: ADME, organism-based. The following applies: in vivo.
In data set [12] the test system is BCRP. In words: Efflux ratio of apparent permeability from basolateral to apical side over apical to basolateral side in MDCK2 cells expressing BCRP. Type of data set: ADME, cell-based, Canis lupus familiaris, MDCK-II. Conditions: dog.
A short description of data set [13]: Intrinsic clearance in Beagle dog at 0.25 mg/kg, iv or 0.5 mg/kg, po. Format: ADME, organism-based, Canis lupus familiaris. Conditions: in vivo.
The nature of data set [14]: Cmax in C57BL/6 mouse at 100 mg/kg. Format: ADME, organism-based. The arrangement: dose 100 mg/kg. Conditions: in vivo.
The nature of data set [15]: Trough plasma concentration Brown Norway rat at 30 mg/kg, po. Type of data set: ADME, organism-based. Conditions: in vivo, read-out: Cmin.

Structures are written as SMILES. The source made the active and inactive calls. The rule behind the calls is not given here.

For orientation: Vd means a proportionality between amount in the body and measured concentration, not a real space. Broadly, the IC50 is the concentration that inhibits the measured activity by half. As a reminder, the Papp is the rate of passage across a membrane or cell layer, normalised by area and donor concentration. As a reminder, the half-life is the time in which the quantity being followed falls by half. A word on the efflux ratio: it is the permeability from basolateral to apical divided by that in the opposite direction, in the common usage. By Cmax is commonly meant the peak of the concentration-time curve. In data set [1], `CCn1c(-c2cnc(C)nc2)nc2c(N[C@H]3CCN(C(=O)C4CC4)C3)ncnc21` showed a fCmax of 16 µM. In addition, the Vd in [2] was found to be 1 L/kg. Moreover, the IC50 in data set [3] was 0.0066 µM; in data set [4], greater than 50 µM; in data set [7], greater than 50 µM. The fraction unbound in data set [5] was 0.7. Further, the Activity in data set [6] was 70%. Also, the result in data set [8] was Active. In addition, the Papp in [9] came out at 22 ×10⁻⁶ cm/s. Further, the half-life in [10] came to 4.3 h. In data set [11], this compound returned a fCmin of 62 nM. In addition, in data set [12], the efflux ratio stood at 5. In [13], the CL came out at 6.2 mL/min/kg. In data set [14], this compound yielded a maximum concentration (Cmax) of 33 µM. The concentration in data set [15] turned out to be 0.103 µM.

Values taken from ChEMBL document CHEMBL4834420, “Projected Dose Optimization of Amino- and Hydroxypyrrolidine Purine PI3Kδ Immunomodulators” (J Med Chem, 2021).
